Results taken from ChEMBL document CHEMBL1122125, “Synthesis and in vivo antitumor activity of potential 5-fluorouracil prodrugs” (1982).

Tests used:
Type in all cases: functional
[1] = tested on: Mus musculus; test: Percent increase in life span against P-388 leukemia in mice was determined at a dose of 50 mg/kg; conditions: P388
Outline: (§1)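 Male B6D2F1J mice, 5 per dose group, received 10⁶ P-388 cells ip on day 0. Dosing was ip qd × 4 on days 1-4 in sterile saline, or 10% Tween 80 for the butyl thioether. Median survival times of treated (T) and untreated control (C, 10-17 mice) groups were compared: %ILS = [(T/C) − 1]100. Weights taken on days 1 and 7.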

[2] = tested on: Mus musculus; test: Antitumor activity was determined for average weight on day 1 against P-388 leukemia in mice at a dose of 200 mg/kg
Outline: (§2)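 Male B6D2F1J mice, groups of 5, inoculated ip with 10⁶ P-388 cells on day 0. Drug given ip on days 1-4 (qd × 4) in sterile saline, or in 10% Tween 80 for the poorly water-soluble thioether. Average weight per mouse recorded on day 1, with reweighing on day 7 for percent weight change. Untreated control groups had 10-17 animals per experiment.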

[3] = tested on: Mus musculus; test: Antitumor activity was determined for 7-day average percent weight change against P-388 leukemia in mice at a dose of 100 mg/kg
Outline: (§3)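 Male B6D2F1J mice given 10⁶ P-388 cells ip on day 0, then treated ip once daily on days 1-4 (qd × 4), 5 mice per dose group. Compounds dosed in sterile saline, except one lipophilic thioether given in 10% Tween 80. Mice weighed on days 1 and 7; mean weight per mouse on day 1 and 7-day weight change reported in g and as percent.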

[4] = tested on: Mus musculus; test: Antitumor activity was determined for survival range of mice against P-388 leukemia in mice at a dose of 25 mg/kg
Outline: (§4)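 Male B6D2F1J mice implanted ip with 10⁶ P-388 cells on day 0; test agents given ip on days 1–4 (qd × 4) in sterile saline, or in 10% Tween 80 for the lipophilic thioether. Groups of 5 treated mice, with 10–17 untreated controls per experiment. Mice weighed on days 1 and 7 to give the 7-day weight change in g and %. Survival recorded in days as median and range.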

[5] = tested on: Mus musculus; test: Antitumor activity was determined for survival range of mice against P-388 leukemia in mice at a dose of 200 mg/kg; outline: as §4
[6] = tested on: Mus musculus; test: Percent increase in life span against P-388 leukemia in mice was determined at a dose of 25 mg/kg; conditions: P388; outline: as §1
[7] = tested on: Mus musculus; test: Antitumor activity was determined for survival range of mice against P-388 leukemia in mice at a dose of 300 mg/kg; outline: as §4
[8] = tested on: Mus musculus; test: Antitumor activity was determined for average 7-day weight change against P-388 leukemia in mice at a dose of 300 mg/kg; outline: as §3
[9] = tested on: Mus musculus; test: Percent increase in life span against P-388 leukemia in mice was determined at a dose of 200 mg/kg; conditions: P388; outline: as §1
[10] = tested on: Mus musculus; test: Antitumor activity was determined for median survival of mice against P-388 leukemia in mice at a dose of 100 mg/kg; outline: as §4
[11] = tested on: Mus musculus; test: Antitumor activity was determined for survival range of mice against P-388 leukemia in mice at a dose of 100 mg/kg; outline: as §4
[12] = tested on: Mus musculus; test: Antitumor activity was determined for 7-day average percent weight change against P-388 leukemia in mice at a dose of 50 mg/kg; outline: as §3
[13] = tested on: Mus musculus; test: Antitumor activity was determined for average 7-day weight change against P-388 leukemia in mice at a dose of 100 mg/kg; outline: as §3
[14] = tested on: Mus musculus; test: Antitumor activity was determined for average weight on day 1 against P-388 leukemia in mice at a dose of 100 mg/kg; outline: as §3
[15] = tested on: Mus musculus; test: Antitumor activity was determined for average 7-day weight change against P-388 leukemia in mice at a dose of 50 mg/kg; outline: as §3
[16] = tested on: Mus musculus; test: Antitumor activity was determined for median survival of mice against P-388 leukemia in mice at a dose of 50 mg/kg; outline: as §4
[17] = tested on: Mus musculus; test: Antitumor activity was determined for average 7-day weight change against P-388 leukemia in mice at a dose of 25 mg/kg; outline: as §3
[18] = tested on: Mus musculus; test: Antitumor activity was determined for average weight on day 1 against P-388 leukemia in mice at a dose of 25 mg/kg; outline: as §2
[19] = tested on: Mus musculus; test: Antitumor activity was determined for survival range of mice against P-388 leukemia in mice at a dose of 50 mg/kg; outline: as §4
[20] = tested on: Mus musculus; test: Antitumor activity was determined for median survival of mice against P-388 leukemia in mice at a dose of 300 mg/kg; outline: as §4
[21] = tested on: Mus musculus; test: Antitumor activity was determined for 7-day average percent weight change against P-388 leukemia in mice at a dose of 25 mg/kg; outline: as §3
[22] = tested on: Mus musculus; test: Antitumor activity was determined for median survival of mice against P-388 leukemia in mice at a dose of 25 mg/kg; outline: as §4
[23] = tested on: L1210; test: Evaluated for cytotoxicity against L1210 mouse leukemia cells; conditions: read-out: ID50 (the source's name)
Outline: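 L1210 murine leukemia cells in Eagle's minimal essential medium with 15% fetal calf serum, streptomycin (100 μg/mL), penicillin (100 units/mL) and 0.05 mM 2-mercaptoethanol. Cells counted by Coulter counter after 48 h exposure. ID50 is the 50% growth-inhibitory dose. Triplicate assays, standard deviation ±10%.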

[24] = tested on: Mus musculus; test: Antitumor activity was determined for 7-day average percent weight change against P-388 leukemia in mice at a dose of 200 mg/kg; outline: as §3
[25] = tested on: Mus musculus; test: Antitumor activity was determined for 7-day average percent weight change against P-388 leukemia in mice at a dose of 300 mg/kg; outline: as §3
[26] = tested on: Mus musculus; test: Antitumor activity was determined for average weight on day 1 against P-388 leukemia in mice at a dose of 50 mg/kg; outline: as §2
[27] = tested on: Mus musculus; test: Antitumor activity was determined for median survival of mice against P-388 leukemia in mice at a dose of 200 mg/kg; outline: as §4
[28] = tested on: Mus musculus; test: Antitumor activity was determined for average 7-day weight change against P-388 leukemia in mice at a dose of 200 mg/kg; outline: as §3
[29] = tested on: Mus musculus; test: Percent increase in life span against P-388 leukemia in mice was determined at a dose of 300 mg/kg; conditions: P388; outline: as §1
[30] = tested on: Mus musculus; test: Antitumor activity was determined for average weight on day 1 against P-388 leukemia in mice at a dose of 300 mg/kg; outline: as §2
[31] = tested on: Mus musculus; test: Percent increase in life span against P-388 leukemia in mice was determined at a dose of 100 mg/kg; conditions: P388; outline: as §1

Work on `O=C(O)[C@H]1OC(n2cc(F)c(=O)[nH]c2=O)[C@H](O)[C@@H]1O` (stereo partly specified) yielded an ILS at 50 mg/kg [1] of 36%, an Average weight [2] of 23.8 g mouse-1 and a Weight change [3] of 8%. The Survival range [4] was 14, the Survival range [5] was 16 and the ILS at 25 mg/kg [6] was 27%. It also gave a Survival range [7] of 16, an Average weight [8] of 0 g mouse-1 and an ILS at 200 mg/kg [9] of 45%. For the same compound, the Survival median [10] was 16, the Survival range [11] was 15 and the Weight change [12] was 7%. For the same compound, the Average weight [13] was 2 g mouse-1, the Average weight [14] was 23.6 g mouse-1 and the Average weight [15] was 1.6 g mouse-1. The Survival median [16] was 15, the Average weight [17] was 2.6 g mouse-1 and the Average weight [18] was 24.6 g mouse-1. The Survival range [19] was 13, the Survival median [20] was 18 and the Weight change [21] was 10%. The Survival median [22] was 14, the IC50 [23] was over 1 mM and the Weight change [24] was -3%. It also gave a Weight change [25] of 0%, an Average weight [26] of 24.2 g mouse-1 and a Survival median [27] of 16. It also gave an Average weight [28] of -0.8 g mouse-1, an ILS at 300 mg/kg [29] of 63% and an Average weight [30] of 25 g mouse-1. It also gave an ILS at 100 mg/kg [31] of 45%.
